Reference: ChEMBL document CHEMBL1629490, “Synthesis and anti-inflammatory evaluation of novel mono-carbonyl analogues of curcumin in LPS-stimulated RAW 264.7 macrophages” (Eur J Med Chem, 2010)
The source made the active and inactive calls. No cut-off for these calls is given here.

Columns and labels:
RAW264.7 [1] = test: Antiinflammatory activity in mouse RAW264.7 cells assessed as inhibition of LPS-induced TNF alpha production at 10 uM after 2 hrs by ELISA; assay type: functional; settings: for inhibition at 10 µM: RAW264.7, 2 h
Outline: (§1)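 RAW 264.7 cells were grown in DMEM with 10% heat-inactivated FBS and penicillin/streptomycin at 37 °C with 5% CO2, plated at 4.0 × 10^5/plate overnight, and pretreated for 2 h with compound at 10 µM (DMSO stock; vehicle control). LPS (0.5 µg/ml) was added for 22 h. TNF-α and IL-6 in the medium were measured by ELISA, normalized to cell protein, and expressed as % of LPS control. Values are mean ± SE of 3–5 independent experiments.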

RAW264.7 [2] = test: Antiinflammatory activity in mouse RAW264.7 cells assessed as inhibition of LPS-induced IL-6 production at 10 uM after 2 hrs by ELISA; assay type: functional; settings: for inhibition at 10 µM: RAW264.7, 2 h; outline: as §1
RAW264.7 [3] = test: Antiinflammatory activity in mouse RAW264.7 cells assessed as inhibition of LPS-induced IL-6 production after 2 hrs by ELISA; assay type: functional, cell-based; settings: RAW264.7, 2 h
RAW264.7 [4] = test: Antiinflammatory activity in mouse RAW264.7 cells assessed as inhibition of LPS-induced TNF alpha production at 1 to 20 uM after 2 hrs by ELISA; assay type: functional, cell-based
Outline: (§2)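 Murine RAW 264.7 cells were plated at 4.0 × 10^6/plate overnight (37 °C, 5% CO2) and pretreated for 2 h with compound at 1, 2.5, 5.0, 10 and 20 µM. LPS at 0.5 µg/ml followed for 22 h. Media TNF-α and IL-6 were measured by ELISA, normalized to total cell-lysate protein, and given as % of LPS control. Values are mean ± SE of 3–5 independent experiments.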

RAW264.7 [5] = test: Antiinflammatory activity in mouse RAW264.7 cells assessed as inhibition of LPS-induced IL-6 production at 1 to 20 uM after 2 hrs by ELISA; assay type: functional, cell-based; outline: as §2
RAW264.7 [6] = test: Cytotoxicity against mouse RAW264.7 cells; assay type: cell-based
RAW264.7 [7] = test: Antiinflammatory activity in mouse RAW264.7 cells assessed as inhibition of LPS-induced TNF alpha production after 2 hrs by ELISA; assay type: functional, cell-based; settings: RAW264.7, 2 h

Row | SMILES | inhibition at 10 µM (RAW264.7 [1]) | inhibition (RAW264.7 [2]) | inhibition (RAW264.7 [1]) | further results
1 | COc1ccc(/C=C2\CC/C(=C\c3ccc(OC)cc3F)C2=O)c(F)c1 | 20% | Active |  | 
2 | O=C1/C(=C/c2ccc(N3CCOCC3)cc2)CCC/C1=C\c1ccc(N2CCOCC2)cc1 |  | Active | Active | 
3 | COc1cc(/C=C/C(=O)CC(=O)/C=C/c2ccc(O)c(OC)c2)ccc1O [CURCUMIN] | 35.6% |  |  | inhibition at 10 µM (RAW264.7 [2]): 75.7%
4 | Cc1cc(N(CCCl)CCCl)ccc1/C=C1\CCC/C(=C\c2ccc(N(CCCl)CCCl)cc2C)C1=O |  | Active | Active | 
5 | COc1cc(OC)c(OC)cc1/C=C1\CC/C(=C\c2cc(OC)c(OC)cc2OC)C1=O |  | Active | Active | 
6 | Cc1cc(N(CCCl)CCCl)ccc1/C=C1\CC/C(=C\c2ccc(N(CCCl)CCCl)cc2C)C1=O |  |  | Active | inhibition at 10 µM (RAW264.7 [2]): 30%
7 | O=C1/C(=C/c2ccc(C(F)(F)F)cc2C(F)(F)F)CCC/C1=C\c1ccc(C(F)(F)F)cc1C(F)(F)F | 20% | Active |  | 
8 | O=C1/C(=C/c2ccc(N3CCOCC3)cc2)CC/C1=C\c1ccc(N2CCOCC2)cc1 |  | Active | Active | 
9 | O=C1/C(=C/c2ccc(C(F)(F)F)cc2F)CCC/C1=C\c1ccc(C(F)(F)F)cc1F |  | Active | Active | 
10 | O=C1/C(=C/c2ccc(C(F)(F)F)cc2F)CC/C1=C\c1ccc(C(F)(F)F)cc1F |  | Active | Active | 
11 | CCOc1ccc(Br)cc1/C=C1\CC/C(=C\c2cc(Br)ccc2OCC)C1=O |  | Active | Active | 
12 | COc1cc(OC)c(OC)cc1/C=C1\CCC/C(=C\c2cc(OC)c(OC)cc2OC)C1=O |  | Active | Active | 
13 | CCN(CC)c1ccc(/C=C2\CC/C(=C\c3ccc(N(CC)CC)cc3)C2=O)cc1 | 67.5% |  |  | IC50 (RAW264.7 [3]): 1.07 µM; inhibition (RAW264.7 [4]): Dose-dependent effect; inhibition at 10 µM (RAW264.7 [2]): 92.7%; inhibition (RAW264.7 [5]): Dose-dependent effect; Activity (RAW264.7 [6]): Non-toxic; IC50 (RAW264.7 [7]): 16.4 µM
14 | CCOC(OCC)c1cccc(/C=C2\CC/C(=C\c3cccc(C(OCC)OCC)c3)C2=O)c1 |  | Active | Active | 
15 | O=C(/C=C/c1c(F)cccc1C(F)(F)F)/C=C/c1c(F)cccc1C(F)(F)F |  |  | Active | inhibition at 10 µM (RAW264.7 [2]): 30%
16 | COc1ccc(/C=C/C(=O)/C=C/c2ccc(OC)cc2F)c(F)c1 | 20% |  |  | inhibition at 10 µM (RAW264.7 [2]): 51.1%
17 | COc1ccc(F)c(/C=C2\CCC/C(=C\c3cc(OC)ccc3F)C2=O)c1 | 20% | Active |  | 

Row | SMILES | inhibition at 10 µM (RAW264.7 [1]) | inhibition (RAW264.7 [2]) | inhibition (RAW264.7 [1]) | further results
18 | COc1cccc(/C=C/C(=O)/C=C/c2cccc(OC)c2O)c1O |  | Active | Active | 
19 | CCN(CC)c1ccc(/C=C2\CCC/C(=C\c3ccc(N(CC)CC)cc3)C2=O)cc1 |  | Active | Active | 
20 | COc1ccc(F)c(/C=C2\CC/C(=C\c3cc(OC)ccc3F)C2=O)c1 |  |  | Active | inhibition at 10 µM (RAW264.7 [2]): 30%
21 | CCN(CC)c1ccc(/C=C/C(=O)/C=C/c2ccc(N(CC)CC)cc2)cc1 |  |  | Active | inhibition at 10 µM (RAW264.7 [2]): 50%
22 | COc1cccc(/C=C2\CC/C(=C\c3cccc(OC)c3O)C2=O)c1O |  | Active | Active | 
23 | O=C1/C(=C/c2ccc(N3CCCCC3)cc2)CCC/C1=C\c1ccc(N2CCCCC2)cc1 |  | Active | Active | 
24 | O=C(/C=C/c1ccc(N2CCOCC2)cc1)/C=C/c1ccc(N2CCOCC2)cc1 | > 20% |  |  | inhibition at 10 µM (RAW264.7 [2]): 50%
25 | CCOc1ccc(Br)cc1/C=C1\CCC/C(=C\c2cc(Br)ccc2OCC)C1=O |  | Active | Active | 
26 | COc1cc(OC)c(OC)cc1/C=C/C(=O)/C=C/c1cc(OC)c(OC)cc1OC | > 20% | Active |  | 
27 | CCOc1ccc(Br)cc1/C=C/C(=O)/C=C/c1cc(Br)ccc1OCC |  | Active | Active | IC50 (RAW264.7 [3]): 3.64 µM; inhibition (RAW264.7 [4]): Dose-dependent effect; inhibition (RAW264.7 [5]): Dose-dependent effect; Activity (RAW264.7 [6]): Non-toxic; IC50 (RAW264.7 [7]): 6.28 µM
28 | O=C(/C=C/c1ccc(N2CCCCC2)cc1)/C=C/c1ccc(N2CCCCC2)cc1 |  |  | Active | inhibition at 10 µM (RAW264.7 [2]): 50%
29 | O=C1/C(=C/c2cccc(C(F)(F)F)c2F)CCC/C1=C\c1cccc(C(F)(F)F)c1F | > 20% | Active |  | 
30 | O=C1/C(=C/c2c(F)cccc2C(F)(F)F)CC/C1=C\c1c(F)cccc1C(F)(F)F | > 20% | Active |  | 
31 | Cc1cc(N(CCCl)CCCl)ccc1/C=C/C(=O)/C=C/c1ccc(N(CCCl)CCCl)cc1C | 20% |  |  | inhibition at 10 µM (RAW264.7 [2]): 30%
32 | O=C1/C(=C/c2cccc(C(F)(F)F)c2F)CC/C1=C\c1cccc(C(F)(F)F)c1F |  | Active | Active | 
33 | O=C1/C(=C/c2c(F)cccc2C(F)(F)F)CCC/C1=C\c1c(F)cccc1C(F)(F)F |  | Active | Active | 
34 | O=C1/C(=C/c2ccc(N3CCCCC3)cc2)CC/C1=C\c1ccc(N2CCCCC2)cc1 | 20% | Active |  | 
